For data set [1] the following is noted: cited from earlier work.
The nature of data set [2]: PIT-slope characterization. It counts as physicochemical. Particulars: molar fraction; added to 3%C10E4/n-octane/10^−2 M NaClaq. In outline: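 Increasing amounts of test surfactant added to a reference system of 3% C10E4/n-octane/aqueous NaCl. The shift in phase inversion temperature was recorded against concentration and against molar fraction, x = moles added/(moles C10E4 + moles added). Pure n-alkyl-β-D-glucosides and maltosides served as linear references. Average error below 10%.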

For data set [3] the following is noted: 3%C10E4/n-octane/10^−2 M NaClaq; cited from earlier work.
The conditions of data set [4]: parameter of the normalized HLD; cited from earlier work.
The conditions of data set [5]: calculated from NMR experiments in D2O solutions; cited from earlier work.
The mark [6] stands for this setting: a = turbid solutions close and above CMC.

Like-named read-outs stand apart in the source and are kept apart here.

With `CCCCCCCCCCCCO[C@H]1O[C@H](CO)[C@@H](O)[C@H](O)[C@H]1O` [α-D-Glucoside C12], in data set [1] (setting [6]), the CMC was 0.042 mmol/L and the γCMC was 41.2 mN m^−1.
Turning to `CCCCCCCCCCCCCCCC(=O)OC[C@H]1OC(O)[C@H](O)[C@H]1O` (single isomer, unassigned) [5-O-Xylose monoester (α, β isomers) C16], in data set [1] (setting [6]), the CMC was 0.022 mmol/L and the γCMC was 41.0 mN m^−1.
On to `CCCCCCCCCCCCCC(=O)OC[C@H]1OC(O)[C@H](O)[C@H]1O` (single isomer, unassigned) [5-O-Xylose monoester (α, β isomers) C14], for which, in data set [1] (setting [6]), the CMC was 0.015 mmol/L and the γCMC is given as 36.0 mN m^−1.
Consider `CCCCCCCCCCCCCCO[C@@H]1O[C@H](CO)[C@@H](O[C@H]2O[C@H](CO)[C@@H](O)[C@H](O)[C@H]2O)[C@H](O)[C@H]1O` [β-D-Maltoside C14], for which the CMC in data set [1] (ref 34) is 0.0167 mmol/L. Also, the dPIT/dx in data set [2] amounted to 80.7 °C.
On to `CCCCCCCCCCO[C@@H]1O[C@H](CO)[C@@H](O[C@H]2O[C@H](CO)[C@@H](O)[C@H](O)[C@H]2O)[C@H](O)[C@H]1O` [β-D-Maltoside C10], for which, in data set [1] (ref 34), the CMC was 2.19 mmol/L. In addition, in data set [1] (ref 45), the CMC was 1.95 mmol/L and the γCMC is 36.7 mN m^−1. The dPIT/dx in data set [2] is 123.0 °C.
Take `CCCCCCCCCCOCCOCCOCCOCCO` [C10E4]: the “PIT (Phase Inversion Temperature) of the reference system” value in data set [3] was 23.9 °C. Also, the PACN1 in data set [4] is recorded as 8.2.
With `CCCCCCCCCCCCO[C@H]1O[C@H](CO)[C@@H](O[C@H]2O[C@H](CO)[C@@H](O)[C@H](O)[C@H]2O)[C@H](O)[C@H]1O` [α-D-Maltoside C12], in data set [1] (setting [6]), the CMC was 0.12 mmol/L and the γCMC is recorded as 35.9 mN m^−1.
For the compound `CCCCCCCCCCCCCCCCO[C@@H]1O[C@H](CO)[C@@H](O[C@H]2O[C@H](CO)[C@@H](O)[C@H](O)[C@H]2O)[C@H](O)[C@H]1O` [β-D-Maltoside C16], the CMC in data set [1] (ref 34) was 0.00145 mmol/L. The dPIT/dx in data set [2] was found to be 74.3 °C.
As for `CCCCCCCCCCCCO[C@@H]1O[C@H](CO)[C@@H](O)[C@H](O)[C@H]1O` [β-D-Glucoside C12], in data set [1] (setting [6]), the CMC is 0.13 mmol/L and the γCMC is 33.1 mN m^−1. Besides, in data set [1] (ref 44), the CMC is 0.19 mmol/L and the γCMC was 39.4 mN m^−1. Further, in data set [2], the dPIT/dx was determined as 27.0 °C.
Take `CCCCCCCCCCCCO[C@@H]1O[C@H](CO)[C@@H](O[C@H]2O[C@H](CO)[C@@H](O)[C@H](O)[C@H]2O)[C@H](O)[C@H]1O` [β-D-Maltoside C12, n-dodecyl-β-D-maltoside]: in data set [5], the “Diffusion coefficient of micelles” value is 7 × 10^−11 m^2 s^−1. Besides, the CMC was 0.13 mmol/L in data set [1] (setting [6]), 0.19 mmol/L in data set [1] (ref 34) and 0.15 mmol/L in data set [1] (ref 45). For the same compound, the γCMC in data set [1] (setting [6]) is given as 33.1 mN m^−1; in data set [1] (ref 45), 35.3 mN m^−1. Also, the “Γeq (equilibrated surface excess)” value in data set [1] (ref 60) was 3.32 × 10^−6 mol m^−2. In data set [2], the dPIT/dx worked out at 112.2 °C.
On to `CCCCCCCCO[C@@H]1O[C@H](CO)[C@@H](O[C@H]2O[C@H](CO)[C@@H](O)[C@H](O)[C@H]2O)[C@H](O)[C@H]1O` [β-D-Maltoside C8], for which the CMC in data set [1] (ref 34) was 23.2 mmol/L.
Take `CCCCCCCCO[C@@H]1O[C@H](CO)[C@@H](O)[C@H](O)[C@H]1O` [β-D-Glucoside C8, n-octyl-β-D-glucoside]: in data set [1] (ref 44), the CMC is 25.0 mmol/L and the γCMC is recorded as 30.1 mN m^−1. This compound displayed a dPIT/dx in data set [2] of 77.8 °C.
As to `CCCCCCCCCCO[C@@H]1O[C@H](CO)[C@@H](O)[C@H](O)[C@H]1O` [β-D-Glucoside C10], in data set [1] (ref 44), the CMC was 2.2 mmol/L and the γCMC is 27.7 mN m^−1. The dPIT/dx in data set [2] was determined as 47.8 °C.
In the case of `CCCCCCCCCO[C@@H]1O[C@H](CO)[C@@H](O[C@H]2O[C@H](CO)[C@@H](O)[C@H](O)[C@H]2O)[C@H](O)[C@H]1O` [β-D-Maltoside C9], the CMC in data set [1] (ref 34) was 6.50 mmol/L.

These data come from paper PMC9052940 (RSC Advances, 2020).
